TRPML3 ag = activates the human TRPML3 channel | Q8TDD5 | HEK293 TRPML3-YFP, Fluo-8 calcium fluorescence; 100% = the carbachol control signal | activation, % at 3 µM | hit rate 0.29% among 220,000 | AID 1448;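 active = activation above its plate's cutoff, the mean activation of the plate's test wells plus 3 SD, cut at about 12% in these data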
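Material: TRPML3-YFP stable HEK293 cells | Dosing: One concentration, 3 µM nominal, 0.3% DMSO | Timing: 125 s total fluorescence read per well | Technique: Fluo-8 calcium dye fluorescence, ex 470-495, em 515-575 nm | Measure: Percent activation from peak-to-basal fluorescence ratio, scaled between DMSO and carbachol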
TRPN1 ag = zebrafish TRPN1 (NompC) channel agonism; HEK293 zebrafish TRPN1-YFP, Fluo-8 calcium fluorescence; 100% = response to 87 µM carbachol; activation, % at 3 µM; hit rate 0.18% among 220,000;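 active = activation above its plate's cutoff, the mean activation of test wells on that plate plus 3 SD, cut at about 19% in these data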
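System: zebrafish TRPN1-YFP in HEK293 cells / Dosing: 3 µM single point / Timing: dye loading 1 h at 37 °C, then 30 min room temperature / Signal: Fluo-8 calcium fluorescence, excitation 470-495 nm, emission 515-575 nm / Read-out basis: percent activation from peak over basal fluorescence ratio, control-normalized / Control set: high carbachol 87 µM, low DMSO alone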
OX1R antag-1 = blocks the human orexin 1 receptor | CHO/OX1R cells, Fluo-8 calcium fluorescence, orexin A | hit rate 0.43% among 330,000 | inhibition, % at 5 µM;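 active = inhibition above its plate's threshold, mean inhibition of all tested compounds on the plate plus 3 SD, cut at about 37% in these data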
Target sequence (O43613 whole entry, looked up): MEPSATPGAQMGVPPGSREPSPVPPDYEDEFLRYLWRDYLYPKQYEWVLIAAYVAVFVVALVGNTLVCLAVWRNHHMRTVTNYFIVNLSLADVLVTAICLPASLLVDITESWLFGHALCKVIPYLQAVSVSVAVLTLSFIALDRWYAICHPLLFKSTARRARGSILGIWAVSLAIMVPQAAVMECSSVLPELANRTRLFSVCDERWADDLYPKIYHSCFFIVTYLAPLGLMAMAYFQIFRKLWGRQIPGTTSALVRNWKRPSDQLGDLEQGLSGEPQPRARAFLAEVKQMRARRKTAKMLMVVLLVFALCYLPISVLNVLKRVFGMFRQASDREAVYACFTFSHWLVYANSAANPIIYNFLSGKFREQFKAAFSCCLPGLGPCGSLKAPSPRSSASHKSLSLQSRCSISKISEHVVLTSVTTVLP
OX1R antag-2 = OX1R (human) antagonism | O43613 | OX1R-expressing cells, FRET antagonist read-out | inhibition, % at 6.6 µM | hit rate 1.8% among 330,000 | AID 485270; in the data active = inhibition mostly above about 38%, no sharp cut-off; inactive = mostly below about 40%
CHO parental Ca = counter-screen: ATP calcium response change in parental CHO cells. parental CHO-K1, ATP-induced calcium, Fluo-8 fluorescence. inhibition, % at 5.6 µM. hit rate 0.63% among 330,000;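 active = inhibition above that plate's mean sample inhibition plus 3 SD, cut at about 26% in these data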
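Test system: untransfected parental CHO cell line. Compound: one dose, 5.6 µM nominal. Detection: intracellular calcium via Fluo-8 no-wash fluorescent dye. Measure: % inhibition. Benchmarks: ATP-challenged DMSO wells low, unchallenged DMSO wells high.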
OX1R Fluo8 conf = OX1R (human) antagonism, confirmed. inhibition, % at 5 µM. CHO/OX1R cells, orexin A calcium Fluo-8 fluorescence. shares compounds with OX1R antag-1. hit rate 38% among 1,100; in the data active = inhibition above about 29%
CHO Ca counter = counter-screen: parental CHO calcium response change, triplicate; shares compounds with OX1R antag-1; parental CHO-K1, ATP-induced calcium, Fluo-8 fluorescence; inhibition, % at 5.6 µM; hit rate 9.3% among 1,100;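 active = inhibition above a per-plate limit, the mean inhibition of that plate's test compounds plus 3 SD, cut at about 25% in these data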
OX1R HTRF confirm = confirmation of human orexin 1 receptor antagonists, HTRF format; AID 492964; hit rate 49% among 1,800; OX1R-expressing cells, HTRF antagonist assay; inhibition, % at 6.6 µM; shares compounds with OX1R antag-2; in the data active = inhibition above about 55%;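 note: CHO cells expressing OX1R stimulated with orexin A at about EC80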
CHO-K1 HTRF = signal in parental CHO-K1 cells, OX1R antagonist counter-screen; AID 493232; shares compounds with OX1R antag-2; HTRF counterscreen; hit rate 48% among 1,800; inhibition, % at 6.6 µM; in the data active = inhibition above about 17%
Hits are given with their value; - = inactive; . = no result given. Hits are enriched below; roughly 2.5% of the tested compounds scored in any of these assays.

SMILES	TRPML3 ag	TRPN1 ag	OX1R antag-1	OX1R antag-2	CHO parental Ca	OX1R Fluo8 conf	CHO Ca counter	OX1R HTRF confirm	CHO-K1 HTRF
Cc1ccc(C2(CC(=O)N3CCCC3)CCOC(C(C)C)C2)cc1 (stereo not given)	-	-	-	-	-	.	.	.	.
O=C1C=C(c2ccc(Cl)c(C(F)(F)F)c2)C[C@@H](c2ccc(Cl)cc2)C1	.	.	-	-	-	.	.	.	.
O=C(CSc1nnnn1-c1ccc(C(=O)O)cc1)NC1CCCCC1	.	.	-	-	-	.	.	.	.
Cc1nc(-c2coc3cc(O)c(C)cc3c2=O)cs1	-	-	-	86	-	-	-	89	-
CCCC(=O)N1CCN(c2ccc(NC(=O)c3cccs3)cc2Cl)CC1	-	-	-	-	-	.	.	.	.
O=C(COC(=O)/C=C/c1ccc(Cl)cc1)NC1CCCCCC1	.	.	-	-	-	.	.	.	.
O=C(N/N=C/c1c[nH]c2ccccc12)c1sc2ccccc2c1Cl	-	-	-	90	-	41	-	63	-
CCC(C)(C)NC(=O)CN(C(=O)c1csnn1)c1ccccc1-c1ccccc1	-	-	72	87	-	32	-	84	-
Cc1ccc(N(CC(=O)NCCc2ccc(Cl)cc2)S(=O)(=O)c2c(C)noc2C)cc1	.	.	-	49	-	60	-	86	-
Cc1ccc(-c2nc3ncccc3o2)cc1NC(=O)c1cc2ccccc2o1	-	-	-	-	-	.	.	.	.
O=C(COC(=O)c1cc(-c2cccs2)nc2ccccc12)NC1CCS(=O)(=O)C1 (stereo not given)	-	-	42	84	-	33	-	84	-
Cc1cc(SCC(=O)c2ccc3c(c2)OCO3)nc2ccccc12	-	-	-	59	-	-	-	87	-
C[C@H](CO)N1C[C@H](C)[C@@H](CN(C)Cc2ccccc2)Oc2c(NC(=O)Cc3ccccc3)cccc2C1=O	.	.	-	-	-	.	.	.	.
COc1ccc(OC)c(S(=O)(=O)NCC(c2ccco2)N2CCc3ccccc32)c1 (stereo not given)	.	.	74	90	-	79	-	89	-
C=CCn1c(=N)c(C(=O)NCCCOC)cc2c(=O)n3ccccc3nc21	-	-	-	137	-	.	.	56	83
COc1cc2c(cc1NC(=O)CCCCCN1C(=O)CCC1=O)oc1ccccc12	-	-	-	80	-	.	.	84	-
CCOC(=O)c1ccc(Nc2nc(-c3cccnc3)nc3ccccc23)cc1	-	-	-	78	-	.	.	-	-
CCOc1ccccc1C(=O)NCCNC(=O)c1ccccc1OCC	.	.	65	80	-	77	-	-	-
COc1cc(/C=C2\CCc3c2nc2ccccc2c3C(=O)O)cc(OC)c1OC	-	-	-	-	-	.	.	.	.
COc1ccc2nc(NC(=O)C3CCCN3S(=O)(=O)c3ccc(C)cc3)sc2c1 (stereo not given)	-	-	-	80	-	.	.	-	-
CN1C(=O)/C(=C2\SC(=S)N(C(CCC(=O)O)C(=O)O)C2=O)c2ccccc21 (stereo not given)	-	-	-	141.8	-	.	.	57.2	102.0
Cc1cc(NC(=O)COC(=O)c2c(Cl)cccc2Cl)no1	.	.	-	-	-	.	.	.	.
COc1ccc(Br)cc1/C=C/C(=O)Nc1ccc2ccccc2c1	-	-	46	91	-	-	-	89	-
COc1ccc2nc3oc(C(=O)N4CCC(C(N)=O)CC4)cc3cc2c1	-	-	-	154	-	.	.	-	38
COc1ccc2c(c1)[nH]c(=O)c1sc3ccccc3c12	-	-	-	71	-	39	-	92	-
O=c1[nH]c(-c2ccccc2)c(-c2ccccc2)o1	.	.	-	-	-	.	.	.	.
